Read-outs that look alike come from different tables or passages of the source.
Assays:
[1] = stability assay in buffer, medium and serum; type: in vitro ADME; conditions: pure serum (FCS), 37 °C, up to 72 h
[2] = target: c-MET phosphorylation (Homo sapiens, UniProt P08581); experiment: Western blot of c-MET phosphorylation in H1993 cells; type: cell-based; conditions: H1993, 24 h
[3] = test system: H2228 cells (non-small cell lung cancer, ALK-dependent); experiment: cytotoxicity assay; type: cell-based, human; conditions: for cytotoxic activity under hypoxia vs normoxia: H2228, 72 h, 1 % O2 vs 21 % O2; for IC50: read-out: IC50 cytotoxicity
[4] = test system: ALK; conditions: cell-free kinase assay
[5] = solubility in PBS; type: physicochemical
[6] = test system: HACAT (keratinocytes from human skin); experiment: cytotoxicity in non-malignant cells; type: cell-based; conditions: normoxic, 72 h
In short: (§1)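 Non-malignant HACAT keratinocytes or HLF lung fibroblasts in RPMI 1640 with 10% FCS, under normoxia (37 °C, 21% O₂, 5% CO₂). Cells were seeded at 3-6x10³/well and recovered 24 h. They were then exposed for 72 h to increasing concentrations of test compound diluted from DMSO stock (final DMSO <1%). Viability was read by MTT (EZ4U), with IC50 fitted from full dose-response curves.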

[7] = test system: ERK 1/2 phosphorylation; experiment: Western blot of ERK 1/2 phosphorylation in H1993 cells; type: cell-based, human; conditions: H1993, 24 h
In short: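 H1993 cells in RPMI 1640 with 10% FCS were plated at 8x10⁵ cells/dish and allowed 24 h recovery. They were exposed for 24 h to DMSO-diluted test compound (final DMSO <1%) at 21% or 1% O₂. Lysates were run on SDS-PAGE/PVDF and probed for p-ERK 1/2 (Thr202/Tyr204), ERK 1/2 and β-actin (all 1:1000), with HRP secondaries at 1:10000. Read-out: p-ERK/ERK ratio after β-actin normalisation.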

[8] = target: c-MET phosphorylation in H1993 tumor tissue (Homo sapiens, UniProt P08581); experiment: H1993 xenograft, immunohistochemistry of p-c-MET; type: in vivo; conditions: 24 h, H1993 s.c. in SCID mice
[9] = test system: HLF (fibroblasts from human lung); experiment: cytotoxicity in non-malignant cells; type: cell-based; conditions: normoxic, 72 h
In short: as §1

[10] = target: nitroreductase enzyme (E. coli) (Escherichia coli, UniProt P38489); conditions: nitroreductase + NADH, pH 7.4, 37 °C, HPLC; for conversion of prodrug by nitroreductase: after 10 min
[11] = test system: RUMH cells (renal cell carcinoma, c-MET-overexpressing); experiment: cytotoxicity assay; type: cell-based, human; conditions: for cytotoxic activity under hypoxia vs normoxia: 72 h, 1 % O2 vs 21 % O2; for IC50: read-out: IC50 cytotoxicity
In short: (§2)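 MTT (EZ4U) viability in H1993 or in-house-established RUMH cells in RPMI 1640 with 10% FCS. Cells were seeded at 3-6x10³/well and recovered 24 h, then given increasing concentrations of test compound (final DMSO <1%). Exposure was 24 h or 72 h at 21% O₂ (normoxia) or 1% O₂ (hypoxia). IC50 came from full dose-response curves; one representative experiment in triplicate, mean ± SD.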

[12] = stability down to pH 1; type: physicochemical; conditions: down to pH 1, 24 h, 37 °C; data not shown
[13] = test system: H1993 tumor cell proliferation (Ki-67); experiment: H1993 xenograft, immunohistochemistry of Ki-67 and tumor histology; type: in vivo, SCID mice; conditions: 24 h
[14] = test system: H1993 cells (non-small cell lung cancer, c-MET-dependent); experiment: cytotoxicity assay; type: cell-based, human; conditions: for cytotoxic activity under hypoxia vs normoxia: H1993, 72 h, 1 % O2 vs 21 % O2; for IC50: read-out: IC50 cytotoxicity
In short: as §2

[15] = test system: c-MET; conditions: cell-free kinase assay
[16] = H2228, 24 h treatment, MTT, 1 % O2 or 21 % O2
[17] = RUMH, 24 h treatment, MTT, 1 % O2 or 21 % O2
[18] = H1993, 24 h treatment, MTT, 1 % O2 or 21 % O2

nitroreductase enzyme (E. coli), sequence (P38489 whole entry): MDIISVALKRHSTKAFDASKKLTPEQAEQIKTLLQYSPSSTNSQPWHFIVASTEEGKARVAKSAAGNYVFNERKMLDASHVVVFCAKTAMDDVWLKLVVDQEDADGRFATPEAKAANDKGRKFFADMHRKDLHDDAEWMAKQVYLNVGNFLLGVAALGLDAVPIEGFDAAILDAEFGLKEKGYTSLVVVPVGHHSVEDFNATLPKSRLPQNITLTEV
c-MET phosphorylation, sequence (P08581 25-1390): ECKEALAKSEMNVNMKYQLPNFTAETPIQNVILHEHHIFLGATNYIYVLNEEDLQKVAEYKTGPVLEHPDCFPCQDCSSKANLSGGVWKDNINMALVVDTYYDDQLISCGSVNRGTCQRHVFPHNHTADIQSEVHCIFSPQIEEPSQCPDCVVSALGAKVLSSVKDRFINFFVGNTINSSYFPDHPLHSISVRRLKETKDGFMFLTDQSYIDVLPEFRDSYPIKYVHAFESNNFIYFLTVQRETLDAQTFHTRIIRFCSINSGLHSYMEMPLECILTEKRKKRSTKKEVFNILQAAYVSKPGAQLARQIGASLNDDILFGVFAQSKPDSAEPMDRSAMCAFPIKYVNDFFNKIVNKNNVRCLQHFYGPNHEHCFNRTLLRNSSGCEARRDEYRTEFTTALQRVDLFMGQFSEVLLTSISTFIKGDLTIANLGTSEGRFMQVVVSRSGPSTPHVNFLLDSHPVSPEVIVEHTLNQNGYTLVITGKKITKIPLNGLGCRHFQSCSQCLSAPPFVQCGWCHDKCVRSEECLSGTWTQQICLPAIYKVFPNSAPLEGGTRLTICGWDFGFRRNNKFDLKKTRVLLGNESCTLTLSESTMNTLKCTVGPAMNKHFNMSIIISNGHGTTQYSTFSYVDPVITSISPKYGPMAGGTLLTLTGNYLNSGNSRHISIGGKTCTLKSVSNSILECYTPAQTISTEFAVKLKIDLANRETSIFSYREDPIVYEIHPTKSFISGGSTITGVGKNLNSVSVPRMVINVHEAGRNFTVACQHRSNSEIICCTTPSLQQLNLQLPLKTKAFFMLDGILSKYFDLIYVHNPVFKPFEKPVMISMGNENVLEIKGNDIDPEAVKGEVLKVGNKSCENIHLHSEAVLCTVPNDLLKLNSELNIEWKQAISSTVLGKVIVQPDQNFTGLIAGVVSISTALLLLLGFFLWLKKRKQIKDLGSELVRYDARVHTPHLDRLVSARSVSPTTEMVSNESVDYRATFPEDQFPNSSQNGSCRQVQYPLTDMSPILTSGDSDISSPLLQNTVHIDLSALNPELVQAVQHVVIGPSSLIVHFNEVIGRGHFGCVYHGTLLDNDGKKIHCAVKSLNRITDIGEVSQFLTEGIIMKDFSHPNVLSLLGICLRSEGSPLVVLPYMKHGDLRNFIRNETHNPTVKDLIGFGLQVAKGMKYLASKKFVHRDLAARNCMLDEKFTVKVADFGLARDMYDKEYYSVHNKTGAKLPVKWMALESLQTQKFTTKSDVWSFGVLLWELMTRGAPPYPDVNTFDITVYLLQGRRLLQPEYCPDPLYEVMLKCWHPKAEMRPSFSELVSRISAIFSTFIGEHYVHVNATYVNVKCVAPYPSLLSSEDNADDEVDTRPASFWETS
c-MET phosphorylation in H1993 tumor tissue, sequence (P08581 25-1390): as above

C[C@@H](Oc1cc(-c2cnn(C3CCNCC3)c2)cnc1NC(=O)OCc1cnc([N+](=O)[O-])n1C)c1c(Cl)ccc(F)c1Cl [prodrug A, (1-methyl-2-nitro-1H-imidazol-5-yl)methyl (R)-(3-(1-(2,6-dichloro-3-fluorophenyl)ethoxy)-5-(1-(piperidin-4-yl)-1H-pyrazol-4-yl)pyridin-2-yl)carbamate*1.5TFA]
stability in pure serum [1]: no significant degradation
inhibition of c-MET phosphorylation ([2]; hypoxia (1 % O2), 5 μM): 40%
inhibition of c-MET phosphorylation ([2]; hypoxia (1 % O2), 10 μM): 70%
inhibition of c-MET phosphorylation ([2]; normoxia (21 % O2), up to 10 μM): < 10%
cytotoxic activity under hypoxia vs normoxia [3]: similarly active
IC50 [3, 16]: > 25 µM
lower inhibitory potential compared to crizotinib (IC50 ratio) [4]: 42 fold
solubility ([5]; phosphate-buffered saline (PBS), room temperature): > 20 mg/mL
activity against non-malignant cells in comparison to free crizotinib [6]: distinctly reduced activity
inhibition of ERK 1/2 phosphorylation signal ([7]; hypoxia (1 % O2), 5 μM): ~ 60%
inhibition of ERK 1/2 phosphorylation signal ([7]; hypoxia (1 % O2), 10 μM): ~ 80%
inhibition of ERK 1/2 phosphorylation signal ([7]; normoxia (21 % O2), 5 μM): < 10%
c-MET phosphorylation in tumor tissue ([8]; 38.5 mg/kg i.v., single dose): significant inhibition
level of p-c-MET in tumor tissue ([8]; 89.2 mg/kg p.o.): did not significantly change
activity against non-malignant cells in comparison to free crizotinib [9]: distinctly reduced activity
release of crizotinib as main product [10]: about 80%
conversion of prodrug by nitroreductase [10]: complete conversion
cytotoxic activity under hypoxia vs normoxia ([11]; RUMH): promising hypoxia-mediated activity
IC50 [11, 17]: > 25 µM
stability at low pH [12]: confirmed the stability
cell proliferation (Ki-67) in tumor tissue ([13]; 38.5 mg/kg i.v., single dose, H1993 s.c. in SCID mice): inhibition of cell proliferation
tumor histology (tumor:stroma ratio) ([13]; 38.5 mg/kg i.v., single dose, data not shown): reduction of the tumor:stroma ratio
Ki-67 expression in tumor tissue ([13]; 89.2 mg/kg p.o., H1993 s.c. in SCID mice): did not significantly change
cytotoxic activity under hypoxia vs normoxia [14]: promising hypoxia-mediated activity
IC50 [14, 18]: > 25 µM
lower inhibitory potential compared to crizotinib (IC50 ratio) [15]: 33 fold

Cn1c(COP(=O)(NCCBr)NCCBr)cnc1[N+](=O)[O-] [TH-302, reference compound]
cytotoxic activity under hypoxia vs normoxia [3]: significant anticancer activity under low oxygen levels
IC50 ([3]; Homo sapiens, NCI-H2228, 24 h): > 25 µM
IC50 ([11]; Homo sapiens, 24 h): > 25 µM
cytotoxic activity under hypoxia vs normoxia ([11]; RUMH): significant anticancer activity under low oxygen levels
cytotoxic activity under hypoxia vs normoxia [14]: significant anticancer activity under low oxygen levels
IC50 ([14]; Homo sapiens, NCI-H1993, 24 h): > 25 µM

C[C@@H](Oc1cc(-c2cnn(C3CCNCC3)c2)cnc1N)c1c(Cl)ccc(F)c1Cl [crizotinib, reference compound]
solubility ([5]; phosphate-buffered saline): < 0.5 mg/mL
IC50 ([11]; Homo sapiens, 24 h): ~20 µM
Ki-67 expression in tumor tissue ([13]; 50 mg/kg p.o., H1993 s.c. in SCID mice): slight impact
IC50 ([14]; Homo sapiens, NCI-H1993, 24 h): ~20 µM

C[C@@H](Oc1cc(-c2cnn(C3CCNCC3)c2)cnc1NCc1cnc([N+](=O)[O-])n1C)c1c(Cl)ccc(F)c1Cl [prodrug B, (R)-3-(1-(2,6-dichloro-3-fluorophenyl)ethoxy)-N-((1-methyl-2-nitro-1H-imidazol-5-yl)methyl)-5-(1-(piperidin-4-yl)-1H-pyrazol-4-yl)pyridin-2-amine *2TFA]
IC50 cytotoxicity [3, 16]: distinct anticancer activity in a range similar to crizotinib
lower inhibitory potential compared to crizotinib (IC50 ratio) [4]: > 143 fold
release of crizotinib as main product [10]: no formation of crizotinib
conversion of prodrug by nitroreductase [10]: could not be activated
IC50 cytotoxicity [11, 17]: distinct anticancer activity in a range similar to crizotinib
IC50 cytotoxicity [14, 18]: distinct anticancer activity in a range similar to crizotinib
lower inhibitory potential compared to crizotinib (IC50 ratio) [15]: 64 fold

From PMC7611434 (Bioorganic chemistry, 2020)
